# Columns and labels:
# LAD2 [1] = experiment: Inhibition of IgE-mediated human LAD2 cell degranulation assessed as beta-hexosaminidase release using p-nitrophenyl-N-acetyl-D-glucosamide as substrate preincubated for 30 mins measured 90 mins after substrate addition by spectrophotometric analysis
# LAD2 [2] = experiment: Inhibition of IgE-mediated human LAD2 cell degranulation assessed as beta-hexosaminidase release using p-nitrophenyl-N-acetyl-D-glucosamide as substrate at 1 uM preincubated for 30 mins measured 90 mins after substrate addition by spectrophotometric analysis; type: functional
# Outline: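 LAD2 mast cells sensitised overnight (37°, 5% CO2) in StemPro-34 with 2 mM glutamine and 100 ng/ml SCF plus 100 ng/ml biotin-IgE. Cells washed into release buffer (0.025% BSA), 10,000/well, compound 30 min, then streptavidin 125 ng/ml for 30 min. Supernatants and freeze-thaw lysates incubated with 1 mM substrate (citrate, pH 4.5) 90 min at 37°C. Stopped with 0.4 M glycine pH 10.0; A405 read.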
# [3] = molecular target: Tyrosine-protein kinase BTK (Homo sapiens) (UniProt Q06187); settings: 1 uM
# Tyrosine-protein kinase BTK (Homo sapiens), sequence (Q06187 whole entry): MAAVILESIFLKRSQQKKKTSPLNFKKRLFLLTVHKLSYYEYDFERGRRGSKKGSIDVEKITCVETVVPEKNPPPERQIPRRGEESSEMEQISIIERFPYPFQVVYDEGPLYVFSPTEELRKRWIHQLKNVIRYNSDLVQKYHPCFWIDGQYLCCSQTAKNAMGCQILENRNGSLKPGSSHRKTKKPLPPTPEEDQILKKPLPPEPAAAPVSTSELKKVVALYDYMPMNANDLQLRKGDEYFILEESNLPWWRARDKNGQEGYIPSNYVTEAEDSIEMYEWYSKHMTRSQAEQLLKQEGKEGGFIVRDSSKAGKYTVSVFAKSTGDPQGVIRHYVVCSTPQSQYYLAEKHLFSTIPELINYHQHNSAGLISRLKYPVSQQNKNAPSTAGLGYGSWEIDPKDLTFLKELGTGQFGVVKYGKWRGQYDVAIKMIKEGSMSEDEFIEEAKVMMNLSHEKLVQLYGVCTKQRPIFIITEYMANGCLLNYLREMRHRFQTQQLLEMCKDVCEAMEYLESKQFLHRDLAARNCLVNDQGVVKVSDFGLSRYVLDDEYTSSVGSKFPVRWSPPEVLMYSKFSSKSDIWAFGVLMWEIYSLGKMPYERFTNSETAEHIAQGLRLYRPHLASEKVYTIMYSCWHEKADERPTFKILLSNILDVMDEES
# [4] = molecular target: Tyrosine-protein kinase ITK/TSK (Homo sapiens) (UniProt Q08881); settings: 1 uM
# [5] = molecular target: Tyrosine-protein kinase JAK3 (Homo sapiens) (UniProt P52333); settings: 1 uM
# [6] = molecular target: Tyrosine-protein kinase receptor UFO (Homo sapiens) (UniProt P30530); settings: 1 uM
# [7] = molecular target: MAP kinase-activated protein kinase 5 (Homo sapiens) (UniProt Q8IW41); settings: 1 uM
# [8] = molecular target: Tyrosine-protein kinase Yes (Homo sapiens) (UniProt P07947); settings: 1 uM
# CHO = experiment: Cytotoxicity against CHO cells; type: cell-based, Cricetulus griseus; settings: chinese hamster
# [9] = molecular target: Serine/threonine-protein kinase pim-1 (Homo sapiens) (UniProt P11309); settings: 1 uM
# [10] = molecular target: Mitogen-activated protein kinase kinase kinase 7 (TAK1) (Homo sapiens) (UniProt O43318); settings: 1 uM
# Mitogen-activated protein kinase kinase kinase 7 (TAK1) (Homo sapiens), sequence (O43318 whole entry, looked up): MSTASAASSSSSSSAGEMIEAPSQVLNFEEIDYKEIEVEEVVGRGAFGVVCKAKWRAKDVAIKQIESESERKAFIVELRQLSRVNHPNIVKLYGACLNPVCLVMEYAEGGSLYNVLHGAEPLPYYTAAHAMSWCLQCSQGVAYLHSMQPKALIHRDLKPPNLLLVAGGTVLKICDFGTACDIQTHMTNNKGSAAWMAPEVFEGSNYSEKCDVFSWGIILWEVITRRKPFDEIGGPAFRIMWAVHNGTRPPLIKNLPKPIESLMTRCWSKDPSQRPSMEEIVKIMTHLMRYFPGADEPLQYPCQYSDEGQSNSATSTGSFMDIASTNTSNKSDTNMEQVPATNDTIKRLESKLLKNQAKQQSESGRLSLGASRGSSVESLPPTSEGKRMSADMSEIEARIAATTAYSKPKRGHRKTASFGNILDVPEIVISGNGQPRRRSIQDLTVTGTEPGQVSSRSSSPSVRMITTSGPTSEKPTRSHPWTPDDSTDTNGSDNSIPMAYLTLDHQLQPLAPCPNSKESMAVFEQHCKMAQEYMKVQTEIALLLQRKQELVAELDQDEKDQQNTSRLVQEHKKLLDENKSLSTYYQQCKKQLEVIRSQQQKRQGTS
# [11] = Aqueous solubility of the compound at pH 7.4; type: physicochemical
# [12] = molecular target: Rho-associated protein kinase 2 (Homo sapiens) (UniProt O75116); settings: 1 uM
# [13] = molecular target: ALK tyrosine kinase receptor (Homo sapiens) (UniProt Q9UM73); settings: 1 uM
# [14] = molecular target: Tyrosine-protein kinase Fgr (Homo sapiens) (UniProt P09769); settings: 1 uM
# [15] = molecular target: Tyrosine-protein kinase HCK (Homo sapiens) (UniProt P08631); settings: 1 uM
# [16] = molecular target: Cyclin-dependent kinase 1/cyclin B1 (Homo sapiens) (UniProt P06493+P14635); settings: 1 uM
# Cyclin-dependent kinase 1/cyclin B1 (Homo sapiens), sequence (P06493 whole entry, looked up): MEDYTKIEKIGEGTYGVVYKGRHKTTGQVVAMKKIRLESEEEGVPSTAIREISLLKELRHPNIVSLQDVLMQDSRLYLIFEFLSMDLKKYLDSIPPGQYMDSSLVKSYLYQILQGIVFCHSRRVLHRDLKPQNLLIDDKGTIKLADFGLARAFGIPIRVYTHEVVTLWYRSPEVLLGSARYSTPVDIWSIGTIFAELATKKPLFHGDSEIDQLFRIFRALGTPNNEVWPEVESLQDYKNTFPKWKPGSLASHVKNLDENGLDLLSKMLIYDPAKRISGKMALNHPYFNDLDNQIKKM
# Cyclin-dependent kinase 1/cyclin B1 (Homo sapiens), sequence (P14635 whole entry, looked up): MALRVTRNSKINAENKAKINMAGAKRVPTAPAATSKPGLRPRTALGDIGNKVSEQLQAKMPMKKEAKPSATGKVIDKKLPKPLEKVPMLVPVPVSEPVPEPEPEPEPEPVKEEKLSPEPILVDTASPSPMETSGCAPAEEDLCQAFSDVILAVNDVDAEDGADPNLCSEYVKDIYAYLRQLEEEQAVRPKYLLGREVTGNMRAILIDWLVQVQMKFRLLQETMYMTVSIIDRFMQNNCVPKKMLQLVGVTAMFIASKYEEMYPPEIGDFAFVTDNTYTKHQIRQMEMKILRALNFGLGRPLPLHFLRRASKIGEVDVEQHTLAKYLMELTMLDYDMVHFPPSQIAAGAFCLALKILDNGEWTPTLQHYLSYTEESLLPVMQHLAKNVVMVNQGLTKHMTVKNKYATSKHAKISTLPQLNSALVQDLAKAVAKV
# [17] = molecular target: Serine/threonine-protein kinase Chk1 (Homo sapiens) (UniProt O14757); settings: 1 uM
# [18] = molecular target: Tyrosine-protein kinase JAK2 (Homo sapiens) (UniProt O60674); settings: 1 uM
# [19] = molecular target: Protein-tyrosine kinase 2-beta (Homo sapiens) (UniProt Q14289); settings: 1 uM
# [20] = molecular target: Protein kinase C beta type (Homo sapiens) (UniProt P05771); settings: 1 uM
# Protein kinase C beta type (Homo sapiens), sequence (P05771 2-671 limits assumed): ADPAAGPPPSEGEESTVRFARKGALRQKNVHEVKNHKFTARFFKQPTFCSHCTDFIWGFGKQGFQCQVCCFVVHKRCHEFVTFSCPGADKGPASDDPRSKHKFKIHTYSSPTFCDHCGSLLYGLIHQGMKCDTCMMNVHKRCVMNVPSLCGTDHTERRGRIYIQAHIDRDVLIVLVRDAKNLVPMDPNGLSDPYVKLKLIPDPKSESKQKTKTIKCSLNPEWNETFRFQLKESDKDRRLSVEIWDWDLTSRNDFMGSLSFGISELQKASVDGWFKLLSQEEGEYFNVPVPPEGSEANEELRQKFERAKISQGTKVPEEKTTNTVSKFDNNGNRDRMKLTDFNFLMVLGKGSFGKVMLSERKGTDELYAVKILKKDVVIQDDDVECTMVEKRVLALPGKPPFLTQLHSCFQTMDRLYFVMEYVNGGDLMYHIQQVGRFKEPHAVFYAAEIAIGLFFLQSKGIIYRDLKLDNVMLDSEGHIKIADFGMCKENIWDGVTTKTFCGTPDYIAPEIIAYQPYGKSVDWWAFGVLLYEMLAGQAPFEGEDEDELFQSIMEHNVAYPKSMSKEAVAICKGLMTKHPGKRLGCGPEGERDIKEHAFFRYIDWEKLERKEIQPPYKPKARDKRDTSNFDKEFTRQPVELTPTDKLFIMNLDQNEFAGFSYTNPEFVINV
# [21] = molecular target: Proto-oncogene tyrosine-protein kinase receptor Ret (Homo sapiens) (UniProt P07949); settings: 1 uM
# [22] = molecular target: Aurora kinase A (Homo sapiens) (UniProt O14965); settings: 1 uM
# [23] = Apparent permeability across basolateral to apical side in human Caco2 cells; type: ADME, cell-based; settings: Caco-2
# [24] = molecular target: Protein kinase C gamma type (Homo sapiens) (UniProt P05129); settings: 1 uM
# [25] = molecular target: Inhibitor of nuclear factor kappa-B kinase subunit beta (Homo sapiens) (UniProt O14920); settings: 1 uM
# [26] = molecular target: Vascular endothelial growth factor receptor 1 (Homo sapiens) (UniProt P17948); settings: 1 uM
# [27] = molecular target: Calcium/calmodulin-dependent protein kinase type II subunit delta (Homo sapiens) (UniProt Q13557); settings: 1 uM
# [28] = molecular target: Proto-oncogene tyrosine-protein kinase Src (Homo sapiens) (UniProt P12931); settings: 1 uM
# [29] = Apparent permeability across apical to basolateral side in human Caco2 cells; type: ADME, cell-based; settings: Caco-2
# [30] = molecular target: Tyrosine-protein kinase SYK (Homo sapiens, UniProt P43405); experiment: Inhibition of human recombinant […] using poly-GT as substrate and [33P]ATP after 40 mins by beta counting
# [31] = molecular target: T1, Tyrosine-protein kinase Lyn (Homo sapiens, UniProt P07948); experiment: Inhibition of human Lyn
# [32] = molecular target: Tyrosine-protein kinase Lck (Homo sapiens) (UniProt P06239); settings: 1 uM
# [33] = molecular target: Mitogen-activated protein kinase 10 (Homo sapiens) (UniProt P53779); settings: 1 uM
# [34] = molecular target: T1, Tyrosine-protein kinase Lyn; settings: 1 uM
# [35] = molecular target: 3-phosphoinositide-dependent protein kinase 1 (Homo sapiens) (UniProt O15530); settings: 1 uM
# 3-phosphoinositide-dependent protein kinase 1 (Homo sapiens), sequence (O15530 whole entry, looked up): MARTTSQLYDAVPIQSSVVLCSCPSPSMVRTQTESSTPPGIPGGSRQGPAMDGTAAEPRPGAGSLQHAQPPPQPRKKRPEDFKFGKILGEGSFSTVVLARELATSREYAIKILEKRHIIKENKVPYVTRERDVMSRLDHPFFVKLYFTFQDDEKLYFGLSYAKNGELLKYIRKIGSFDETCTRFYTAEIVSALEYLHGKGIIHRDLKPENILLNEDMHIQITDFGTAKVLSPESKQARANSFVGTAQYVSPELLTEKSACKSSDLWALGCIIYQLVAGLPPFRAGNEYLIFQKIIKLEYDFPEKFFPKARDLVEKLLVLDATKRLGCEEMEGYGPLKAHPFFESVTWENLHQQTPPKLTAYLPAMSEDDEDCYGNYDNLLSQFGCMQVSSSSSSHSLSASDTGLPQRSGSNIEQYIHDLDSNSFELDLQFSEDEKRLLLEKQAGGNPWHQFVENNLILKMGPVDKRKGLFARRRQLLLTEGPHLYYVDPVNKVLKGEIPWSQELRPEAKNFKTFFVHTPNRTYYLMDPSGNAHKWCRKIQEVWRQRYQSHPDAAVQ
# [36] = molecular target: Fibroblast growth factor receptor 3 (Homo sapiens) (UniProt P22607); settings: 1 uM
# [37] = molecular target: High affinity nerve growth factor receptor (Homo sapiens) (UniProt P04629); settings: 1 uM
# [38] = molecular target: Casein kinase I isoform delta (Homo sapiens) (UniProt P48730); settings: 1 uM
# Casein kinase I isoform delta (Homo sapiens), sequence (P48730 whole entry, looked up, canonical isoform): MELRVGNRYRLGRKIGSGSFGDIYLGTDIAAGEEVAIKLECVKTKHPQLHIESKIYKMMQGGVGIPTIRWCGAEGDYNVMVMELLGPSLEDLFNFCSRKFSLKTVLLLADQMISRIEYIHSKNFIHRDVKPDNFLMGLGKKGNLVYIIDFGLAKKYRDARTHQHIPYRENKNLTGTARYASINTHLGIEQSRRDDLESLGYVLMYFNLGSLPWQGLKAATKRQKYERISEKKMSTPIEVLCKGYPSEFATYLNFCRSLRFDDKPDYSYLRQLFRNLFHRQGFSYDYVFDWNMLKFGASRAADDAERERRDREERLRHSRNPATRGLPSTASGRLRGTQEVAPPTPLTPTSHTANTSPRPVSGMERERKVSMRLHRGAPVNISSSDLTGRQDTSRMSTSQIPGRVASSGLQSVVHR
# [39] = molecular target: Tyrosine-protein kinase Fyn (Homo sapiens) (UniProt P06241); settings: 1 uM
# [40] = molecular target: Protein kinase C epsilon type (Homo sapiens) (UniProt Q02156); settings: 1 uM
# [41] = Lipophilicity, log D of the compound at pH 7.4; type: physicochemical; settings: buffer
# [42] = molecular target: Dual specificity mitogen-activated protein kinase kinase 6 (Homo sapiens) (UniProt P52564); settings: 1 uM
# [43] = molecular target: Receptor-type tyrosine-protein kinase FLT3 (Homo sapiens) (UniProt P36888); settings: 1 uM
# [44] = molecular target: Ribosomal protein S6 kinase alpha-6 (Homo sapiens) (UniProt Q9UK32); settings: 1 uM
# [45] = molecular target: Hepatocyte growth factor receptor (Homo sapiens) (UniProt P08581); settings: 1 uM
# [46] = molecular target: Focal adhesion kinase 1 (Homo sapiens) (UniProt Q05397); settings: 1 uM
# [47] = molecular target: Tyrosine-protein kinase ZAP-70 (Homo sapiens) (UniProt P43403); settings: 1 uM
# [48] = molecular target: Glycogen synthase kinase-3 beta (Homo sapiens) (UniProt P49841); settings: 1 uM
# [49] = molecular target: Glycogen synthase kinase-3 alpha (Homo sapiens) (UniProt P49840); settings: 1 uM
# Glycogen synthase kinase-3 alpha (Homo sapiens), sequence (P49840 2-483 limits assumed): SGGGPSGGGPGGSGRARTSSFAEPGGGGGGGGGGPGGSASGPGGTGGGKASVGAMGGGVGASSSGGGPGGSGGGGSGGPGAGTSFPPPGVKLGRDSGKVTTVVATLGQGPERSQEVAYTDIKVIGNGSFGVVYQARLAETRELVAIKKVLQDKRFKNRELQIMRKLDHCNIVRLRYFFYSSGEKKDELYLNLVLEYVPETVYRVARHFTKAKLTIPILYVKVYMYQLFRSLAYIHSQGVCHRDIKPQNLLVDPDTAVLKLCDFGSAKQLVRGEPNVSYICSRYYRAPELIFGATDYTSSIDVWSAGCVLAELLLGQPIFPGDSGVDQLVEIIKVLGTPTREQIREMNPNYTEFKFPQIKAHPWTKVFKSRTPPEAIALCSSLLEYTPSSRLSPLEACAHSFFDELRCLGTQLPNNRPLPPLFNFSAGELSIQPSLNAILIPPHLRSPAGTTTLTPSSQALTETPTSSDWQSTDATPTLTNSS
# [50] = molecular target: Macrophage colony-stimulating factor 1 receptor (Homo sapiens) (UniProt P07333); settings: 1 uM
structure (smiles),measurement,setting,value
Cn1cc(-c2cccc(-c3cnc(N)c(C(=O)NC(C)(C)C4CCNCC4)n3)c2)cn1,IC50,LAD2 [1],0.55 µM
COc1cc(-c2cnn(C)c2)cc(-c2cnc(N)c(C(=O)N[C@H]3C4CC5CC3C[C@@](O)(C5)C4)n2)c1,IC50,LAD2 [1],0.14 µM
CC(C)(NC(=O)c1nc(-c2ccc3cn[nH]c3c2)cnc1N)C1CCNCC1,IC50,LAD2 [1],0.86 µM
Cc1cc(-c2cnn(C)c2)cc(-c2cnc(N)c(C(=O)N[C@H]3C4CC5CC3C[C@@](O)(C5)C4)n2)c1,IC50,LAD2 [1],0.15 µM
Nc1ncc(-c2cccc(-c3cnn(CCO)c3)c2)nc1C(=O)N[C@H]1C2CC3CC1C[C@@](O)(C3)C2,IC50,LAD2 [1],0.12 µM
CCn1cc(-c2cccc(-c3cnc(N)c(C(=O)N[C@H]4C5CC6CC4C[C@](O)(C6)C5)n3)c2)cn1,IC50,LAD2 [1],0.18 µM
COc1cncc(-c2cccc(-c3cnc(N)c(C(=O)NC(C)(C)C4CCNCC4)n3)c2)c1,inhibition at 1 µM,LAD2 [2],65%
COc1cccc(-c2cnc(N)c(C(=O)NC(C)(C)C3CCNCC3)n2)c1,IC50,LAD2 [1],1.96 µM
Cn1cc(-c2cccc(-c3cnc(N)c(C(=O)N[C@H]4C5CC6CC4C[C@@](O)(C6)C5)n3)c2)cn1,inhibition,[3],< 50%
same,inhibition,[4],< 50%
same,inhibition,[5],> 50%
same,inhibition,[6],> 50%
same,inhibition,[7],< 50%
same,inhibition,[8],> 50%
same,Activity,CHO,Non-toxic
same,inhibition,[9],> 50%
same,inhibition,[10],< 50%
same,solubility,[11],25 µg/mL
same,inhibition,[12],< 50%
same,inhibition,[13],> 50%
same,inhibition,[14],> 50%
same,inhibition,[15],> 50%
same,inhibition,[16],> 50%
same,inhibition,[17],< 50%
same,inhibition,[18],> 50%
same,inhibition,[19],< 50%
same,inhibition,[20],< 50%
same,inhibition,[21],> 50%
same,inhibition,[22],> 50%
same,Papp B→A,[23],13 ×10⁻⁶ cm/s
same,inhibition,[24],< 50%
same,inhibition,[25],< 50%
same,inhibition,[26],> 50%
same,inhibition,[27],< 50%
same,inhibition,[28],> 50%
same,Papp A→B,[29],28 ×10⁻⁶ cm/s
same,IC50,[30],0.04 µM
same,IC50,[31],0.325 µM
same,IC50,LAD2 [1],0.09 µM
same,inhibition,[32],> 50%
same,inhibition,[33],< 50%
same,inhibition,[34],> 50%
same,inhibition,[35],< 50%
same,inhibition,[36],> 50%
same,inhibition,[37],> 50%
same,inhibition,[38],< 50%
same,inhibition,[39],> 50%
same,inhibition,[40],< 50%
same,logD,[41],1.5
same,inhibition,[42],< 50%
same,inhibition,[43],> 50%
same,inhibition,[44],> 50%
same,inhibition,[45],< 50%
same,inhibition,[46],< 50%
same,inhibition,[47],< 50%
same,inhibition,[48],< 50%
same,inhibition,[49],> 50%
same,inhibition,[50],> 50%
NCCn1cc(-c2cccc(-c3cnc(N)c(C(=O)N[C@H]4C5CC6CC4C[C@@](O)(C6)C5)n3)c2)cn1,IC50,LAD2 [1],1 µM
CC(C)(NC(=O)c1nc(-c2cccc3cn[nH]c23)cnc1N)C1CCNCC1,inhibition at 1 µM,LAD2 [2],48%
NC(=O)Cn1cc(-c2cccc(-c3cnc(N)c(C(=O)N[C@H]4C5CC6CC4C[C@@](O)(C6)C5)n3)c2)cn1,IC50,LAD2 [1],0.16 µM
CC(C)n1cc(-c2cccc(-c3cnc(N)c(C(=O)N[C@H]4C5CC6CC4C[C@@](O)(C6)C5)n3)c2)cn1,IC50,LAD2 [1],0.22 µM
COCCn1cc(-c2cccc(-c3cnc(N)c(C(=O)N[C@H]4C5CC6CC4C[C@@](O)(C6)C5)n3)c2)cn1,IC50,LAD2 [1],0.18 µM
CS(=O)(=O)Nc1cccc(-c2cnc(N)c(C(=O)N3CCC(O)CC3)n2)c1,IC50,[30],> 50 µM
Cn1cc(-c2cccc(-c3cnc(N)c(C(=O)N[C@H]4C5CC6CC4C[C@](O)(C6)C5)n3)c2)cn1,IC50,[30],0.02 µM
same,IC50,LAD2 [1],0.12 µM
Nc1ncc(-c2cccc(-c3cnn(CC(F)(F)F)c3)c2)nc1C(=O)N[C@H]1C2CC3CC1C[C@@](O)(C3)C2,IC50,LAD2 [1],0.14 µM
CCCn1cc(-c2cccc(-c3cnc(N)c(C(=O)N[C@H]4C5CC6CC4C[C@@](O)(C6)C5)n3)c2)cn1,IC50,LAD2 [1],0.17 µM
CC(C)(NC(=O)c1nc(-c2cccc(-c3ccc(N)nc3)c2)cnc1N)C1CCNCC1,Papp B→A,[23],2.38 ×10⁻⁶ cm/s
same,IC50,LAD2 [1],0.56 µM
Nc1ncc(-c2ccc3cn[nH]c3c2)nc1C(=O)N[C@H]1C2CC3CC1C[C@](O)(C3)C2,IC50,LAD2 [1],0.4 µM
CC(C)(NC(=O)c1nc(-c2cccc(OC(F)(F)F)c2)cnc1N)C1CCNCC1,IC50,LAD2 [1],1.1 µM
CCn1cc(-c2cccc(-c3cnc(N)c(C(=O)N[C@H]4C5CC6CC4C[C@@](O)(C6)C5)n3)c2)cn1,IC50,LAD2 [1],0.11 µM
Nc1ncc(-c2cccc(-c3cnn(CC(=O)O)c3)c2)nc1C(=O)N[C@H]1C2CC3CC1C[C@@](O)(C3)C2,inhibition at 1 µM,LAD2 [2],43%
Nc1ncc(-c2cccc(-c3cn[nH]c3)c2)nc1C(=O)N[C@H]1C2CC3CC1C[C@@](O)(C3)C2,IC50,LAD2 [1],0.1 µM
Nc1ncc(-c2ccc3cn[nH]c3c2)nc1C(=O)N[C@H]1C2CC3CC1C[C@@](O)(C3)C2,IC50,LAD2 [1],0.12 µM
Nc1ncc(-c2cccc(-c3cnn(CCO)c3)c2)nc1C(=O)N[C@H]1C2CC3CC1C[C@](O)(C3)C2,IC50,LAD2 [1],0.14 µM
Nc1ccc(-c2cccc(-c3cnc(N)c(C(=O)N[C@H]4C5CC6CC4C[C@@](O)(C6)C5)n3)c2)cn1,IC50,LAD2 [1],0.18 µM
CC(C)(NC(=O)c1nc(-c2ccc3c(c2)NC(=O)C3)cnc1N)C1CCNCC1,inhibition at 1 µM,LAD2 [2],10%

# — ChEMBL document CHEMBL2016552, “Pyrazine-based Syk kinase inhibitors” (Bioorg Med Chem Lett, 2012)
